Where a chain is given by its changes, count along the chain named. Names may count otherwise. “And” between values parts separate entries of the source, which are not always exact repeats. Equal values may be shown once. One block for each molecule: values may come before it. No end group written: not given here.
Tests used:
G9a [1] = experiment: Methyltransferase assay with peptide spanning amino acids 160–175 of G9a; assay type: biochemical, murine; settings: even after 1 h of incubation; Supplementary Figure 1
G9amut = experiment: Methylation of modified H3 peptide substrates by G9amut; assay type: biochemical, murine; settings: 25 nM G9amut; Figure 4B
G9afl [2] = biological target: T1, G9afl (Mus musculus, UniProt Q9Z148); experiment: Methylation of modified H3 peptide substrates by wild-type G9a; assay type: biochemical, murine; settings: 25 nM G9afl; Figure 4B
T1 sequence (Q9Z148 1-1263): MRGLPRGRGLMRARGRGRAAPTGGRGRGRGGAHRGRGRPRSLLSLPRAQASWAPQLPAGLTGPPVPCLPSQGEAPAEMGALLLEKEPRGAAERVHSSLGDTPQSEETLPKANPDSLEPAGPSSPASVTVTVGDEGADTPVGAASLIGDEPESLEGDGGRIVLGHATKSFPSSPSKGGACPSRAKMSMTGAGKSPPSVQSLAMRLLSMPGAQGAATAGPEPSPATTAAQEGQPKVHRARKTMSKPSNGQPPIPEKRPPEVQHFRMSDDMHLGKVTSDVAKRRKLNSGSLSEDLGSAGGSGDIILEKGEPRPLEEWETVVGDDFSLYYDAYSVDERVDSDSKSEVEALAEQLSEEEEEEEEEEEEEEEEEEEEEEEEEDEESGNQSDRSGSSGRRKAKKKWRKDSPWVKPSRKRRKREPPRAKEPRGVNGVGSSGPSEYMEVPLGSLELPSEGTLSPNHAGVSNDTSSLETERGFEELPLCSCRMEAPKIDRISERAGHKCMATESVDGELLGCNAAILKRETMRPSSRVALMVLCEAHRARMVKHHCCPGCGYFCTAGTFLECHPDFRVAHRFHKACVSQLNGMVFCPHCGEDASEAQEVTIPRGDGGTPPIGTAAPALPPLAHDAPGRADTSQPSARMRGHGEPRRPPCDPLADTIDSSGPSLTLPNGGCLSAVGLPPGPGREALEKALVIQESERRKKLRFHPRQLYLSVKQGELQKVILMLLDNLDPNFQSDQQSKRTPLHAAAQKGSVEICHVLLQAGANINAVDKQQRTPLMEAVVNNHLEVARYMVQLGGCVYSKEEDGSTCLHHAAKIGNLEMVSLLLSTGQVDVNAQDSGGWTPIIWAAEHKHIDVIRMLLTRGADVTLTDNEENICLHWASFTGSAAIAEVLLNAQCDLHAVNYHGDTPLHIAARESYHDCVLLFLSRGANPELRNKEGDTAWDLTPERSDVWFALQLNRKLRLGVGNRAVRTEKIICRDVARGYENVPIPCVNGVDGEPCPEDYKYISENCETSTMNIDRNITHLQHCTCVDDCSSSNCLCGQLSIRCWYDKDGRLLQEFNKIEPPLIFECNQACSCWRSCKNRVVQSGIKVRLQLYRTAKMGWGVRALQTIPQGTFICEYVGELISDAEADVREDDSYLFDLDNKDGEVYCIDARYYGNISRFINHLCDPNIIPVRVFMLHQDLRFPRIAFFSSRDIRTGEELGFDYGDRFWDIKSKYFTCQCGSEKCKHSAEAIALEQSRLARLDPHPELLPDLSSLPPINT

G9afl [3] = biological target: T1, G9afl; experiment: Steady-state kinetics of G9afl on peptides representing ARKT/S motifs; assay type: biochemical, murine; settings: peptide substrate, enzyme G9afl; for Km / kcat (turnover number): 25°C, pH 9.0, duplicate
H3 = experiment: In vitro methylation of histone H3; assay type: biochemical; settings: 100 fold excess cold AdoMet with tritiated AdoMet; Figure 2B lanes 4 versus 5
How it was run: (§1)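 Automethylation: recombinant murine G9a (full-length or MBP-fused construct lacking the N-terminal 633 aa) incubated with S-adenosyl-L-[methyl-³H]methionine, either alone or, for H3 signal, with recombinant histone H3. Parallel reactions contained excess unlabelled AdoMet as competitor. Reactions run at 25°C for 1 h with 7 µM tritiated AdoMet, resolved on 4–20% SDS-PAGE, Coomassie-stained and fluorographed on film.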

G9a [4] = experiment: In vitro automethylation assay of G9a; assay type: biochemical, murine; settings: 100 fold excess cold AdoMet with tritiated AdoMet; Figure 2B lanes 2 versus 3
How it was run: as §1

full-length G9a = experiment: In vitro methylation of GST-G9a fusion fragments by G9afl; assay type: biochemical, murine; settings: for methylation / radioactive incorporation of GST fusion fragment: fluorography and radioactive incorporation of each band, Figure 2D; for methylation of GST fusion by G9afl: tritiated AdoMet, fluorography, Figure 2C
Wt-H3 = experiment: Steady-state kinetics of G9a enzymes with Wt-H3 peptide; assay type: biochemical; settings: GST fusion enzymes with Wt-H3, steady-state conditions; Supplementary Figure 2
HP1α = experiment: Immunofluorescence co-localization with HP1α in COS-7 cells; assay type: cell-based; settings: 48 h after transfection, Figure 6

Molecule: IVLGHATKSFPSSPSK [G9aK167]
methyl group incorporation to the peptide (G9a [1]): did not observe methyl group incorporation to the peptide

effect of phosphorylated peptide on enzyme (G9amut): inhibited both enzymes
effect of phosphorylated peptide on enzyme (G9afl [2]): inhibited both enzymes
Molecule: CARTKQTARKST(p)GG [H3T11p]

kcat/Km (G9afl [3]): 172 10^6 × M^−1 h^−1
Km (G9afl [3]): 500 ± 50 nM
kcat (turnover number) (G9afl [3]): 86 h⁻¹ and 86 ± 2 h⁻¹
Molecule: CADVKVHRARKTMPKSV [EuHMT]

Molecule: C[S+](CC[C@H](N)C(=O)[O-])C[C@H]1O[C@@H](n2cnc3c(N)ncnc32)[C@H](O)[C@@H]1O (stereo partly drawn) [cold AdoMet, S-adenosyl-L-methionine]
autoradiography signal for H3 (H3): not apparent
autoradiography signal for G9a (G9a [4]): not apparent

kcat/Km (G9afl [3]): 140 10^6 × M^−1 h^−1
Km (G9afl [3]): 700 ± 50 nM
kcat (turnover number) (G9afl [3]): 98 h⁻¹ and 98 ± 4 h⁻¹
Molecule: CPQKKVFKARKTMRVSD [mAM]

effect of phosphorylated peptide on enzyme (G9amut): inhibited both enzymes
effect of phosphorylated peptide on enzyme (G9afl [2]): inhibited both enzymes
Molecule: CARTKQTARKS(p)TGG [H3S10p]

Molecule: GST-G9a (210–264/K239A) (AQGAATAGPEPSPATTAAQEGQPKVHRARATMSKPSNGQPPIPEKRPPEVQHFRM; also: GST fusion; UniProt Q9Z148 210-264, looked up, variant K239A)
methylation / radioactive incorporation of GST fusion fragment (full-length G9a): impaired

kcat (turnover number) (G9afl [3]): 66 h⁻¹
Molecule: CGQPKVHRARKTMPKSV [G9a]

Molecule: GST-G9a (210–246/K243A) (AQGAATAGPEPSPATTAAQEGQPKVHRARKTMSAPSN; also: GST fusion; UniProt Q9Z148 210-246, looked up, variant K243A)
methylation / radioactive incorporation of GST fusion fragment (full-length G9a): decrease in K239 methylation

B1: 1–117: GST fusion containing 1–117 amino acids of G9a (protein, UniProt Q9Z148 1-117, looked up, fragment)
chain: MRGLPRGRGLMRARGRGRAAPTGGRGRGRGGAHRGRGRPRSLLSLPRAQASWAPQLPAGLTGPPVPCLPSQGEAPAEMGALLLEKEPRGAAERVHSSLGDTPQSEETLPKANPDSLE
modifications: GST fusion
methylation of GST fusion by G9afl (full-length G9a): did not methylate

B2: 264–633: GST fusion containing 264–633 amino acids of G9a (protein, UniProt Q9Z148 264-633, looked up, fragment)
chain: MSDDMHLGKVTSDVAKRRKLNSGSLSEDLGSAGGSGDIILEKGEPRPLEEWETVVGDDFSLYYDAYSVDERVDSDSKSEVEALAEQLSEEEEEEEEEEEEEEEEEEEEEEEEEDEESGNQSDRSGSSGRRKAKKKWRKDSPWVKPSRKRRKREPPRAKEPRGVNGVGSSGPSEYMEVPLGSLELPSEGTLSPNHAGVSNDTSSLETERGFEELPLCSCRMEAPKIDRISERAGHKCMATESVDGELLGCNAAILKRETMRPSSRVALMVLCEAHRARMVKHHCCPGCGYFCTAGTFLECHPDFRVAHRFHKACVSQLNGMVFCPHCGEDASEAQEVTIPRGDGGTPPIGTAAPALPPLAHDAPGRADTSQ
modifications: GST fusion
methylation of GST fusion by G9afl (full-length G9a): did not methylate

B3: GST-G9afl (K167A) (protein, UniProt Q9Z148 1-1263, looked up, variant K167A)
chain: T1 sequence (Q9Z148 1-1263) with K167A
modifications: full-length GST fusion
kcat (Wt-H3): 66 h⁻¹

B4: GFP-G9amut (protein, UniProt Q9Z148 1-1263, looked up, variant K233A K239A K243A)
chain: T1 sequence (Q9Z148 1-1263) with K233A, K239A, K243A
modifications: full-length GFP fusion
co-localization with HP1α (HP1α): did not co-localize with HP1α
